Results published in ChEMBL document CHEMBL1156788, “A 1,8-naphthyridone derivative targets the HIV-1 Tat-mediated transcription and potently inhibits the HIV-1 replication” (J Med Chem, 2010).
≈ marks a conversion by molar mass, not a printed value. Calls of active or inactive are those of the source.

Columns and labels:
[1] = tested on: Human immunodeficiency virus 1; assay: Antiviral activity against HIV1 3B in human MT4 cells assessed as protection against virus-induced cytopathogenicity by MTT assay; assay type: functional, organism-based; conditions: Human immunodeficiency virus 1, 3B
How it was run: (§1)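 MT-4 cells at 6 × 10^5 cells/mL, mock- or virus-infected with HIV-1 IIIB or HIV-2 ROD at 100-300 CCID50, with serial 5-fold compound dilutions in triplicate. After 5 days, viability read by MTT at 540 and 690 nm, using the median OD of three wells. EC50 = 50% protection from viral cytopathic effect; CC50 = 50% reduction of OD540 in mock-infected cells. SI = CC50/EC50; mean ± SD of ≥2 experiments.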

[2] = Cytotoxicity against human MT4 cells by MTT assay; assay type: cell-based; how it was run: as §1
[3] = Selectivity index, ratio of CC50 for human MT4 cells to EC50 for HIV1 3B; assay type: toxicity, cell-based; conditions: read-out: Ratio CC50/EC50; how it was run: as §1
[4] = tested on: Human immunodeficiency virus 2; assay: Antiviral activity against HIV2 ROD in human MT4 cells assessed as protection against virus-induced cytopathogenicity by MTT assay; assay type: functional, organism-based; conditions: Human immunodeficiency virus 2, ISOLATE ROD; how it was run: as §1
[5] = Selectivity index, ratio of CC50 for human MT4 cells to EC50 for HIV2 ROD; assay type: toxicity, cell-based; conditions: read-out: Ratio CC50/EC50; how it was run: as §1
[6] = Selectivity index, ratio of CC50 for PMA-stimulated human OM10.1 cells to EC50 for HIV1; assay type: toxicity; conditions: read-out: Ratio CC50/EC50
How it was run: (§2)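 OM-10.1 or U1 cells at 5 × 10⁵ cells/mL were preincubated with compound for 2 h, then stimulated with TNF-α 1 ng/mL or PMA 0.02 μM. After 2 days at 37 °C, supernatant p24 was measured by ELISA for EC50, and parallel cultures were read by MTT for CC50. SI = CC50/EC50. Mean ± SD of at least three experiments.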

[7] = Cytotoxicity against human Jurkat cells by MTT assay; assay type: cell-based
[8] = Cytotoxicity against human HuT78 by MTT assay; assay type: cell-based; conditions: HuT78 cells
How it was run: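 Chronically infected HuT-78 cells; CC50 defined as the concentration reducing cell viability by 50%, measured by the MTT method. Mean ± SD of at least three separate experiments.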

[9] = Cytotoxicity against PMA-stimulated human OM10.1 cells by MTT assay; assay type: cell-based
How it was run: (§3)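 Latently infected OM-10.1 and U1 cells at 5 × 10^5 cells/mL preincubated 2 h with or without compound, then stimulated with TNF-α 1 ng/mL or PMA 0.02 μM. After 2 days at 37 °C, p24 in supernatant measured by ELISA; viability assessed in parallel by MTT. EC50 = 50% reduction of p24; mean ± SD of ≥3 experiments.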

[10] = tested on: Human immunodeficiency virus 1; assay: Antiviral activity against HIV1 in human OM10.1 cells assessed as inhibition of TNF-alpha-stimulated viral expression measured by p24 production; assay type: functional, organism-based; how it was run: as §3
[11] = Selectivity index, ratio of CC50 for PMA-stimulated human U1 cells to EC50 for HIV1; assay type: toxicity, cell-based; conditions: read-out: Ratio CC50/EC50; how it was run: as §2
[12] = Cytotoxicity against TNF-alpha-stimulated human OM10.1 cells by MTT assay; assay type: cell-based; how it was run: as §3
[13] = tested on: Human immunodeficiency virus 1; assay: Antiviral activity against HIV1 3B in human MT4 cells assessed as inhibition of p24 protein production measured delay in infection up to 5 hrs by time-of addition experiment; assay type: functional, organism-based; conditions: in the assay text read “up to 10 hrs” for “up to 5 hrs”
How it was run: (§4)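 Time-of-addition assay. MT-4 cells infected with HIV-1 IIIB at moi 0.5 to synchronize replication. Compounds added at various times from 0 to 25 h post-infection; p24 antigen in supernatant measured by ELISA at 31 h p.i. Reference drugs AZT and ritonavir were given at 100× their MT-4/MTT IC50.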

[14] = tested on: Human immunodeficiency virus 1; assay: Antiviral activity against HIV1 in human U1 cells assessed as inhibition of PMA-stimulated viral expression measured by p24 production; assay type: functional, organism-based; conditions: Human immunodeficiency virus 1, U1; how it was run: as §3
[15] = Selectivity index, ratio of CC50 for human PBMC to EC50 for HIV1
How it was run: (§5)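 PBMCs from healthy donors isolated by density centrifugation and stimulated 3 days with PHA. Blasts washed, plated at 2 × 10^5 per well with serial compound dilutions and infected with HIV at 1000 CCID50/mL. Medium and compound refreshed at day 4; p24 in supernatant measured by ELISA at day 7. EC50 = 50% inhibition of p24; SI = CC50/EC50.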

[16] = tested on: Human immunodeficiency virus 1; assay: Antiviral activity against HIV1 in human U1 cells assessed as inhibition of TNF-alpha-stimulated viral expression measured by p24 production; assay type: functional, organism-based; conditions: Human immunodeficiency virus 1, U1; how it was run: as §3
[17] = Cytotoxicity against human PBMC by MTT assay; assay type: cell-based; conditions: in the assay text read “trypan blue exclusion method” for “MTT assay”
How it was run: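 Cytotoxicity in PHA-stimulated PBMCs read by trypan blue exclusion; CC50 = concentration reducing viability of mock-infected cells by 50%. Mean ± SD of at least two experiments.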

[18] = Selectivity index, ratio of CC50 for human MT4 cells to EC50 for HIV1 3B mutant after 60 passage resistance selection by MTT assay; assay type: toxicity, cell-based; conditions: read-out: Ratio CC50/EC50
[19] = tested on: Human immunodeficiency virus 1; assay: Antiviral activity against HIV1 in human PBMC assessed as inhibition of p24 protein production by MTT assay; assay type: functional, organism-based; conditions: in the assay text read “by ELISA” for “by MTT assay”; how it was run: as §5
[20] = tested on: Human immunodeficiency virus 1; assay: Antiviral activity against HIV1 3B in human […] cells assessed as inhibition of p24 production; assay type: functional, organism-based; conditions: Human immunodeficiency virus 1, 3B
How it was run: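 Chronically infected HuT-78 cells washed with PBS and pelleted three times, then 200000 cells per 1 mL seeded with test compound at set concentrations. Grown 44 h; supernatant p24 measured by ELISA. EC50 = 50% reduction of p24 production; mean ± SD of at least three separate experiments. Nevirapine and ritonavir included as controls.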

[21] = Selectivity index, ratio of CC50 for human MT4 cells to EC50 for HIV1 3B mutant; assay type: toxicity, cell-based; conditions: read-out: Ratio CC50/EC50
How it was run: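 SI = CC50 in mock-infected MT-4 cells (MTT, 5 days) divided by EC50 against the selected mutant in the MT-4 MTT cytopathicity assay.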

[22] = Selectivity index, ratio of CC50 for TNF-alpha-stimulated human U1 cells to EC50 for HIV1; assay type: toxicity, cell-based; conditions: read-out: Ratio CC50/EC50; how it was run: as §2
[23] = tested on: Human immunodeficiency virus 1; assay: Antiviral activity against HIV1 3B in human MT4 cells assessed as inhibition of p24 protein production measured delay in infection up to 18 hrs by time-of addition experiment; assay type: functional, organism-based; conditions: in the assay text read “up to 10 hrs” for “up to 18 hrs”; how it was run: as §4
[24] = tested on: Human immunodeficiency virus 1; assay: Antiviral activity against HIV1 3B mutant in human MT4 cells assessed as protection against virus-induced cytopathogenicity after 60 passage resistance selection by MTT assay; assay type: functional, organism-based; conditions: Human immunodeficiency virus 1, 3B
How it was run: (§6)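 Virus added at 100-300 CCID50 to MT-4 cells (6 × 10⁵ cells/mL) together with serial 5-fold compound dilutions, triplicate wells. Viability read by MTT after 5 days at 540 and 690 nm, using the median OD of three wells. EC50 is the concentration giving 50% protection from virus-induced cytopathic effect. Mean ± SD of at least two experiments.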

[25] = Selectivity index, ratio of CC50 for TNF-alpha-stimulated human OM10.1 cells to EC50 for HIV1; assay type: toxicity; conditions: read-out: Ratio CC50/EC50; how it was run: as §2
C8166T = assay: Antiviral activity against integrase deficient Simian virus 40/HIV-1 chimera (n/N.Tag.oriT) virus in human C8166T cells assessed as inhibition of viral replication; assay type: functional, cell-based
How it was run: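 C8166 T-cells were infected with HIV-1 NL4.3 or N/N.Tag.oriT and exposed to a range of compound concentrations. p24 in the supernatant was measured relative to untreated controls (100%). Toxicity was read in parallel by MTT.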

[26] = Cytotoxicity against TNF-alpha-stimulated human U1 cells by MTT assay; assay type: cell-based; how it was run: as §3
[27] = tested on: Human immunodeficiency virus 1; assay: Antiviral activity against HIV1 in human HeLa cells assessed as inhibition of Tat-mediated transcription after 24 hrs by LTR-driven luciferase reporter assay; assay type: functional, organism-based
How it was run: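 HeLa clone carrying an HIV-1 LTR-luciferase reporter, activated with subsaturating Tat or left without Tat for basal promoter activity. Cells incubated with increasing compound concentrations; luciferase measured in cell lysates 24 h after treatment. Controls were DMSO vehicle, untreated cells and flavopiridol at 10 μM.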

[28] = tested on: Human immunodeficiency virus 1; assay: Antiviral activity against HIV1 in human Jurkat cells assessed as inhibition of GFP expression by flow cytometry; conditions: Human immunodeficiency virus 1, Jurkat
[29] = Cytotoxicity against PMA-stimulated human U1 cells by MTT assay; assay type: cell-based; how it was run: as §3
[30] = tested on: Human immunodeficiency virus 1; assay: Antiviral activity against HIV1 3B mutant in human MT4 cells assessed as protection against virus-induced cytopathogenicity by MTT assay; assay type: functional, organism-based; conditions: Human immunodeficiency virus 1, 3B; how it was run: as §6
[31] = tested on: Human immunodeficiency virus 1; assay: Antiviral activity against HIV1 in human OM10.1 cells assessed as inhibition of PMA-stimulated viral expression measured by p24 production; assay type: functional, organism-based; how it was run: as §3
[32] = Selectivity index, ratio of CC50 for human Jurkat cells to EC50 for HIV1; assay type: toxicity, cell-based; conditions: read-out: Ratio CC50/EC50
[33] = tested on: Human immunodeficiency virus 1; assay: Antiviral activity against HIV1 3B in human MT4 cells assessed as inhibition of p24 protein production measured delay in infection up to 10 hrs by time-of addition experiment; assay type: functional, organism-based; how it was run: as §4

Cn1cc(C(=O)O)c(=O)c2ccc(N3CCN(c4nccs4)CC3)nc21
EC50 [1]: 3.15 mg/L (≈ 8.48 µM) | CC50 [2]: > 125 mg/L | selectivity ratio [3]: > 40 | EC50 [4]: 0.922 mg/L (≈ 2.48 µM) | selectivity ratio [5]: > 136

Cn1cc(C(=O)O)c(=O)c2ccc(N3CCN(c4cccc(C(F)(F)F)c4)CC3)nc21
EC50 [1]: > 0.41 mg/L | CC50 [2]: 0.41 mg/L (≈ 0.948 µM) | selectivity ratio [3]: < 1 | EC50 [4]: > 0.41 mg/L | selectivity ratio [5]: < 1

Cn1cc(C(=O)O)c(=O)c2ccc(N3CCN(c4ccccn4)CC3)nc21
EC50 [1]: 0.62 mg/L (≈ 1.7 µM) | CC50 [2]: 9.93 mg/L (≈ 27.2 µM) | selectivity ratio [3]: 16 | EC50 [4]: 0.55 mg/L (≈ 1.51 µM) | selectivity ratio [5]: 18

Cn1cc(C(=O)O)c(=O)c2ccc(N3CCN(c4nc5ccccc5s4)CC3)nc21
selectivity ratio [6]: 189 | CC50 [7]: 15.1 mg/L (≈ 35.9 µM) | CC50 [8]: > 10 mg/L | CC50 [9]: 0.75 mg/L (≈ 1.78 µM) | EC50 [10]: 0.003 mg/L (≈ 0.00712 µM) | selectivity ratio [11]: 1330 | CC50 [12]: 1.27 mg/L (≈ 3.01 µM) | Activity [13]: Active | EC50 [14]: 0.002 mg/L (≈ 0.00475 µM) | EC50 [1]: 0.03 mg/L (≈ 0.0712 µM) | Ratio CC50/EC50 [15]: 17 | EC50 [16]: 0.003 mg/L (≈ 0.00712 µM) | CC50 [17]: 10.3 mg/L (≈ 24.5 µM) | selectivity ratio [18]: 1420 | EC50 [19]: 0.6 mg/L (≈ 1.42 µM) | EC50 [20]: 0.032 mg/L (≈ 0.0759 µM) | selectivity ratio [21]: 1280 | selectivity ratio [22]: 330 | Activity [23]: Active | EC50 [24]: 0.017 mg/L (≈ 0.0403 µM) | selectivity ratio [25]: 422 | Activity (C8166T): Active | CC50 [26]: 0.99 mg/L (≈ 2.35 µM) | Activity [27]: Dose-dependent effect | EC50 [28]: 0.34 mg/L (≈ 0.807 µM) | CC50 [29]: 2.67 mg/L (≈ 6.33 µM) | EC50 [30]: 0.019 mg/L (≈ 0.0451 µM) | CC50 [2]: 12.1 mg/L (≈ 28.6 µM) | selectivity ratio [3]: 457 | EC50 [31]: 0.004 mg/L (≈ 0.00949 µM) | EC50 [4]: 0.02 mg/L (≈ 0.0475 µM) | selectivity ratio [5]: 522 | selectivity ratio [32]: 44 | Activity [33]: Active
